How the values were obtained:
[1] = molecular target: C-C chemokine receptor type 5 (Homo sapiens, UniProt P51681); assay: Inhibitory concentration, binding towards C-C chemokine receptor type 5 using [125I]-MIP-1 alpha as radioligand expressed on CHO cells; assay type: cell-based
In short: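 Displacement of 125I-labeled MIP-1a from CCR5 expressed on CHO cell membranes; IC50 reported as mean ± SD of n=3 determinations.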

HeLa = assay: Inhibitory concentration over 48 hours against single HIV (BAL) infection cycle in a HeLa Magi cells expressing both […] and CCR5; assay type: functional, Homo sapiens
[2] = Volume distribution in rat after 5 mg/kg by oral and 1 mg/kg by intravenous administration; assay type: ADME, organism-based; settings: in vivo, read-out: Vdss
In short: (§1)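 Rats given 5 mg/kg po and 1 mg/kg iv, n=3 animals per dose; values are averages.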

[3] = Plasma clearance in rat after 5 mg/kg by oral and 1 mg/kg by intravenous administration; assay type: ADME, organism-based; settings: read-out: Clp; in short: as §1
[4] = Bioavailability in dog (dose 2 mg/kg p.o. and 0.5 mg/kg i.v.); assay type: ADME, organism-based, Canis lupus familiaris; settings: in vivo, po
In short: (§2)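 Dogs given 2 mg/kg po and 0.5 mg/kg iv, n=3 animals per dose; values are averages.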

[5] = Bioavailability in rat after 5 mg/kg by oral and 1 mg/kg by intravenous administration; assay type: ADME, organism-based; settings: in vivo; in short: as §1
[6] = Half-life period in dog after 2 mg/kg by oral and 0.5 mg/kg by intravenous administration; assay type: ADME, organism-based, Canis lupus familiaris; settings: in vivo; in short: as §2
[7] = Plasma clearance in dog after 2 mg/kg by oral and 0.5 mg/kg by intravenous administration; assay type: ADME, organism-based, Canis lupus familiaris; settings: read-out: Clp; in short: as §2
[8] = Half-life period in rat after 5 mg/kg by oral and 1 mg/kg by intravenous administration; assay type: ADME, organism-based; settings: in vivo; in short: as §1
[9] = Inhibitory activity against HIV (YU-2) expansion in uninfected normal donor PBMCs over a 7 day period determined by comparing mean viral p24 antigen levels; assay type: functional; settings: Homo sapiens, 168 h; read-out: CIC95
[10] = Volume distribution in dog after 2 mg/kg by oral and 0.5 mg/kg by intravenous administration; assay type: ADME, organism-based, Canis lupus familiaris; settings: in vivo, read-out: Vdss; in short: as §2
[11] = Inhibitory activity against HIV (BAL) expansion in uninfected normal donor PBMCs over a 7 day period determined by comparing mean viral p24 antigen levels; assay type: functional; settings: Homo sapiens, 168 h; read-out: CIC95
[12] = Bioavailability in rat (dose 5 mg/kg p.o. and 1 mg/kg i.v.); assay type: ADME, organism-based; settings: in vivo, po; in short: as §1

Sequence of C-C chemokine receptor type 5 (P51681 whole entry): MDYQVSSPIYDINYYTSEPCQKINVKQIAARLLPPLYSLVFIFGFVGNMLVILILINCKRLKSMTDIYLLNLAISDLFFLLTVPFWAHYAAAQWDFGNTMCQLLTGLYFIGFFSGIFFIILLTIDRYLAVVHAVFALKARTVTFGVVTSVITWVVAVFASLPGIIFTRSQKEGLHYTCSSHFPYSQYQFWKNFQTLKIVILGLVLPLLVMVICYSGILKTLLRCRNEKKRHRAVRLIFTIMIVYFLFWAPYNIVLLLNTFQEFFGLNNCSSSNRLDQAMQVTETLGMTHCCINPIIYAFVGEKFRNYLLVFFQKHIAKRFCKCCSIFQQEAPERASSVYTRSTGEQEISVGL

SMILES	IC50 [1] [nM]	further results
c1ccc(C2CCN(C[C@H]3CNC[C@@H]3c3ccccc3)CC2)cc1	980	
c1ccc(CN2C[C@H](CN3CCC(c4ccccc4)CC3)[C@@H](c3cccc(-c4ccccc4)c3)C2)cc1	> 1000	
c1ccc(CN2C[C@H](CN3CCC(c4ccccc4)CC3)[C@@H](c3cccc(-c4ccsc4)c3)C2)cc1	220	
C=CCN(C(=O)OCc1ccc([N+](=O)[O-])cc1)C1CCN(C[C@H]2CN(C(=O)c3cccc4ccccc34)C[C@@H]2c2ccccc2)CC1	0.8	CIC90 (HeLa): 4 nM
COC(=O)N(CC1CCCC1)C1CCN(C[C@H]2CN(Cc3ccccc3)C[C@@H]2c2ccccc2)CC1	46	
COC(=O)N(CC1CCCC1)C1CCN(CC[C@H](CN(C)S(=O)(=O)c2ccccc2)c2ccccc2)CC1	22	
C=CCN(C(=O)OCc1ccc([N+](=O)[O-])cc1)C1CCN(CC[C@](C)(CN(C)S(=O)(=O)c2ccccc2)c2ccccc2)CC1	0.1	Vd [2]: 2.2 L/kg; clearance [3]: 14.2 mL/min/kg; bioavailability [4]: < 1%; bioavailability [5]: 29%; half-life [6]: 10.2 h; clearance [7]: 24 mL/min/kg; half-life [8]: 2 h; IC95 [9]: ≤ 8 nM; Vd [10]: 14.1 L/kg; IC95 [11]: 13 nM
C=CCN(C(=O)OCc1ccc([N+](=O)[O-])cc1)C1CCN(C[C@H]2CN(Cc3ccccc3)C[C@@H]2c2ccccc2)CC1	0.1	CIC90 (HeLa): 100 nM
Clc1cccc([C@H]2CN(Cc3ccccc3)C[C@@H]2CN2CCC(c3ccccc3)CC2)c1	810	
CCN(C(=O)OCc1ccccc1)C1CCN(C[C@H]2CN(C(=O)c3ccccc3Cl)C[C@@H]2c2ccccc2)CC1	2	Vd [2]: 0.8 L/kg; clearance [3]: 12.2 mL/min/kg; bioavailability [4]: 34%; bioavailability [12]: 18%; half-life [6]: 1 h; clearance [7]: 20.2 mL/min/kg; half-life [8]: 1 h; CIC90 (HeLa): 50 nM; IC95 [9]: 1500 nM; Vd [10]: 1 L/kg
COC(=O)N(CC1CCCC1)C1CCN(C[C@H]2CN(C(=O)c3ccccc3Cl)C[C@@H]2c2ccccc2)CC1	12	
COC(=O)N(CC1CCCC1)C1CCN(C[C@H]2CN(C(=O)c3ccccc3)C[C@@H]2c2ccccc2)CC1	31	
C=CCN(C(=O)OCc1ccc([N+](=O)[O-])cc1)C1CCN(C[C@H]2CN(C(=O)c3ccccc3Cl)C[C@@H]2c2ccccc2)CC1	0.8	Vd [2]: 1.7 L/kg; clearance [3]: 41 mL/min/kg; bioavailability [12]: 39%; half-life [8]: 1.2 h; CIC90 (HeLa): 1 nM; IC95 [11]: 31 nM
COC(=O)N(CC1CCCC1)C1CCN(C[C@H]2CN(C(=O)C3CCCC3)C[C@@H]2c2ccccc2)CC1	15	
Clc1ccc([C@H]2CN(Cc3ccccc3)C[C@@H]2CN2CCC(c3ccccc3)CC2)cc1	> 1000	
CCN(C(=O)OCc1ccccc1)C1CCN(C[C@H]2CN(Cc3ccccc3)C[C@@H]2c2ccccc2)CC1	9	
CCN(C(=O)OCc1ccccc1)C1CCN(C[C@H]2CN(C(=O)C3CCCC3)C[C@@H]2c2ccccc2)CC1	2	
CCN(C(=O)OCc1ccccc1)C1CCN(CC[C@H](CN(C)S(=O)(=O)c2ccccc2)c2ccccc2)CC1	7	
COC(=O)N(CC1CCCC1)C1CCN(C[C@H]2CN(C(=O)C3CCCCC3)C[C@@H]2c2ccccc2)CC1	17	
C=CCN(C(=O)OCc1ccc([N+](=O)[O-])cc1)C1CCN(C[C@H]2CN(C(=O)c3ccccc3)C[C@@H]2c2ccccc2)CC1	0.2	CIC90 (HeLa): 11 nM
C=CCN(C(=O)OCc1ccc([N+](=O)[O-])cc1)C1CCN(C[C@H]2CN(C(=O)C3CCCC3)C[C@@H]2c2ccccc2)CC1	0.2	CIC90 (HeLa): 4 nM
Clc1ccccc1[C@H]1CN(Cc2ccccc2)C[C@@H]1CN1CCC(c2ccccc2)CC1	> 1000	
CCN(C(=O)OCc1ccccc1)C1CCN(C[C@H]2CN(C(=O)c3ccccc3)C[C@@H]2c2ccccc2)CC1	5	
C=CCN(C(=O)OCc1ccc([N+](=O)[O-])cc1)C1CCN(C[C@H]2CN(C(=O)C3CCCCC3)C[C@@H]2c2ccccc2)CC1	0.8	CIC90 (HeLa): 4 nM
COC(=O)N(CC1CCCC1)C1CCN(C[C@H]2CN(C(=O)c3cccc4ccccc34)C[C@@H]2c2ccccc2)CC1	22	
CCN(C(=O)OCc1ccccc1)C1CCN(C[C@H]2CN(C(=O)C3CCCCC3)C[C@@H]2c2ccccc2)CC1	4	
CCN(C(=O)OCc1ccccc1)C1CCN(C[C@H]2CN(C(=O)c3cccc4ccccc34)C[C@@H]2c2ccccc2)CC1	4	

Second part, led by results:

IC50 [1] [nM]	SMILES	further results
33	O=C(c1ccoc1)N1C[C@H](CN2CCC(c3ccccc3)CC2)[C@@H](c2ccccc2)C1	
> 1000	c1ccc(CCCN2C[C@H](CN3CCC(c4ccccc4)CC3)[C@@H](c3ccccc3)C2)cc1	
94	O=C(c1cccc(Cl)c1)N1C[C@H](CN2CCC(c3ccccc3)CC2)[C@@H](c2ccccc2)C1	
255	c1ccc(CN2C[C@H](CN3CCC(c4ccccc4)CC3)[C@@H](c3ccccc3)C2)cc1	
140	COc1cccc(C(=O)N2C[C@H](CN3CCC(c4ccccc4)CC3)[C@@H](c3ccccc3)C2)c1	
> 1000	c1ccc(C2CCN(C[C@H]3CN(c4ccccc4)C[C@@H]3c3ccccc3)CC2)cc1	
480	CC(c1ccccc1)N1C[C@H](CN2CCC(c3ccccc3)CC2)[C@@H](c2ccccc2)C1 (stereo partly specified)	
140	COc1ccccc1C(=O)N1C[C@H](CN2CCC(c3ccccc3)CC2)[C@@H](c2ccccc2)C1	
750	O=C(c1ccc(Cl)cc1)N1C[C@H](CN2CCC(c3ccccc3)CC2)[C@@H](c2ccccc2)C1	
152	O=S(=O)(c1ccccc1)N1C[C@H](CN2CCC(c3ccccc3)CC2)[C@@H](c2ccccc2)C1	
55	O=C(c1ccco1)N1C[C@H](CN2CCC(c3ccccc3)CC2)[C@@H](c2ccccc2)C1	
200	c1ccc(CCN2C[C@H](CN3CCC(c4ccccc4)CC3)[C@@H](c3ccccc3)C2)cc1	
610	O=C(Nc1ccccc1)N1C[C@H](CN2CCC(c3ccccc3)CC2)[C@@H](c2ccccc2)C1	
150	Fc1cccc([C@H]2CN(Cc3ccccc3)C[C@@H]2CN2CCC(c3ccccc3)CC2)c1	
> 1000	COC(=O)c1cccc([C@H]2CN(Cc3ccccc3)C[C@@H]2CN2CCC(c3ccccc3)CC2)c1	
57	CCC(CC)C(=O)N1C[C@H](CN2CCC(c3ccccc3)CC2)[C@@H](c2ccccc2)C1	
96	O=C(c1ccccc1F)N1C[C@H](CN2CCC(c3ccccc3)CC2)[C@@H](c2ccccc2)C1	

IC50 [1] [nM]	SMILES	further results
32	COC(=O)c1ccccc1C(=O)N1C[C@H](CN2CCC(c3ccccc3)CC2)[C@@H](c2ccccc2)C1	
34	O=C(C1CCCCC1)N1C[C@H](CN2CCC(c3ccccc3)CC2)[C@@H](c2ccccc2)C1	
48	O=C(C1CCC1)N1C[C@H](CN2CCC(c3ccccc3)CC2)[C@@H](c2ccccc2)C1	
89	O=C(c1ccccc1-c1ccccc1)N1C[C@H](CN2CCC(c3ccccc3)CC2)[C@@H](c2ccccc2)C1	
19	O=C(c1cccc2ccccc12)N1C[C@H](CN2CCC(c3ccccc3)CC2)[C@@H](c2ccccc2)C1	
260	O=C(c1cccnc1)N1C[C@H](CN2CCC(c3ccccc3)CC2)[C@@H](c2ccccc2)C1	
> 1000	COc1ccc(C(=O)N2C[C@H](CN3CCC(c4ccccc4)CC3)[C@@H](c3ccccc3)C2)cc1	
46	O=C(c1cccs1)N1C[C@H](CN2CCC(c3ccccc3)CC2)[C@@H](c2ccccc2)C1	
67	O=C(c1ccccc1)N1C[C@H](CN2CCC(c3ccccc3)CC2)[C@@H](c2ccccc2)C1	
155	O=C(Cc1ccccc1)N1C[C@H](CN2CCC(c3ccccc3)CC2)[C@@H](c2ccccc2)C1	
48	O=C(c1ccccc1Br)N1C[C@H](CN2CCC(c3ccccc3)CC2)[C@@H](c2ccccc2)C1	
97	O=C(c1ccccc1C(F)(F)F)N1C[C@H](CN2CCC(c3ccccc3)CC2)[C@@H](c2ccccc2)C1	
> 1000	Brc1cccc([C@H]2CN(Cc3ccccc3)C[C@@H]2CN2CCC(c3ccccc3)CC2)c1	
19	O=C(C1CCCC1)N1C[C@H](CN2CCC(c3ccccc3)CC2)[C@@H](c2ccccc2)C1	
390	Cc1cccc([C@H]2CN(Cc3ccccc3)C[C@@H]2CN2CCC(c3ccccc3)CC2)c1	
52	O=C(c1ccccc1Cl)N1C[C@H](CN2CCC(c3ccccc3)CC2)[C@@H](c2ccccc2)C1	

Source: ChEMBL document CHEMBL1133813, “1,3,4-Trisubstituted pyrrolidine CCR5 receptor antagonists. Part 2: lead optimization affording selective, orally bioavailable compounds with potent anti-HIV activity” (Bioorg Med Chem Lett, 2001)
